Test results: ChEMBL document CHEMBL1126263, “Development of high-affinity 5-HT3 receptor antagonists. 2. Two novel tricyclic benzamides” (J Med Chem, 1992)

What was measured:
Assay type in all cases: functional
Mustela putorius furo [1] = test: Antiemetic potency was tested against cisplatin-induced emetic episodes in ferret after oral administration
Summary of the method: (§1)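 Ferret cisplatin-emesis model. Drug given iv or po, 30 or 60 min before cisplatin. Emetic episodes counted and ED50 derived from 3–10 animals per dose, at least three per compound. Control emetic episode means were reported.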

Mustela putorius furo [2] = test: Antiemetic potency was tested against cisplatin-induced emetic latency period in ferret after oral administration
Summary of the method: (§2)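 Ferret cisplatin-emesis model, iv or po pretreatment 30 or 60 min before cisplatin. Emetic latency read-out given as ED100, the dose raising emetic latency 100% over the control period. Based on 3–10 animals per dose, at least three per compound.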

Mustela putorius furo [3] = test: The compound was evaluated for the percentage reduction in the emetic episodes against cisplatin induced emesis in ferret (intravenous administration)
Summary of the method: (§3)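 Ferrets receive the test agent iv as a pretreatment before the cisplatin challenge; the table footnotes give 30 min and 60 min pretreatment times. Each dose uses 3–10 animals, with at least three doses per agent.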

Mustela putorius furo [4] = test: The compound was evaluated for the percentage increase in the emetic latency period to first emetic episode against cisplatin induced emesis in ferret (intravenous administration); summary of the method: as §3
Mustela putorius furo [5] = test: Ratio of number of animals protected to the number of tested against cisplatin-induced emesis in ferret upon intravenous administration; 0/3; summary of the method: as §3
Mustela putorius furo [6] = test: Ratio of number of animals protected to the number of tested against cisplatin-induced emesis in ferret upon intravenous administration; 0/5; summary of the method: as §3
Mustela putorius furo [7] = test: The compound was evaluated for the percentage reduction in the emetic episodes against cisplatin-induced emesis in ferret (intravenous administration); summary of the method: as §3
Mustela putorius furo [8] = test: Antiemetic potency against cisplatin-induced emetic latency period in ferret after intravenous administration; summary of the method: as §2
Mustela putorius furo [9] = test: Antiemetic potency against cisplatin-induced emetic episodes in ferret after intravenous administration; summary of the method: as §1
Mustela putorius furo [10] = test: The compound was evaluated for the percentage increase in the emetic latency period against cisplatin-induced emesis in ferret (oral administration)
Summary of the method: (§4)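 Ferrets dosed orally in 0.5% methylcellulose vehicle 60 min before cisplatin and observed for 240 min. Scored for complete protection (protected/tested), mean % reduction in emetic episodes and mean % increase in emetic latency. Non-vomiting animals were assigned 240 min latency. Significance versus vehicle group at p<0.05 or p<0.01.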

Mustela putorius furo [11] = test: Ratio of number of animals protected to the number of tested against cisplatin-induced emesis in ferret upon intravenous administration; 0/4; summary of the method: as §3
Mustela putorius furo [12] = test: Ratio of number of animals protected to the number of tested against cisplatin-induced emesis in ferret upon intravenous administration; 2/4; summary of the method: as §3
Mustela putorius furo [13] = test: Compound was evaluated for Percent protected by giving RG 12915 (0.003 mg/kg) 60 min prior to cisplatin (orally) in ferret; summary of the method: as §4
Mustela putorius furo [14] = test: Mean percent increase in emetic episode evaluated by giving RG 12915 (0.1 mg/kg) 60 min prior to cisplatin (orally) in ferret; summary of the method: as §4
Mustela putorius furo [15] = test: Compound was evaluated for Percent protected by giving RG 12915 (0.03 mg/kg) 60 min prior to cisplatin (orally) in ferret; summary of the method: as §4
Mustela putorius furo [16] = test: Ratio of no. of protected and no. of tested evaluated by giving 0.5% methylcellulose 60 min prior to cisplatin (orally) in ferret; 0/22; summary of the method: as §4
Mustela putorius furo [17] = test: Mean percent reduction in emetic episode evaluated by giving RG 12915 (0.1 mg/kg) 60 min prior to cisplatin (orally) in ferret; summary of the method: as §4
Mustela putorius furo [18] = test: Mean percent increase in emetic episode evaluated by giving RG 12915 (0.003 mg/kg) 60 min prior to cisplatin (orally) in ferret; summary of the method: as §4
Mustela putorius furo [19] = test: Mean percent reduction in emetic episode evaluated by giving RG 12915 (0.003 mg/kg) 60 min prior to cisplatin (orally) in ferret; summary of the method: as §4
Mustela putorius furo [20] = test: Mean percent reduction in emetic episode evaluated by giving RG 12915 (1.0 mg/kg) 60 min prior to cisplatin (orally) in ferret; summary of the method: as §4
Mustela putorius furo [21] = test: Ratio of no. of protected and no. of tested evaluated by giving RG 12915 (0.03 mg/kg) 60 min prior to cisplatin (orally) in ferret; 4/4; summary of the method: as §4
Mustela putorius furo [22] = test: Mean percent increase in emetic episode evaluated by giving RG 12915 (0.010 mg/kg) 60 min prior to cisplatin (orally) in ferret; summary of the method: as §4
Mustela putorius furo [23] = test: Compound was evaluated for Percent protected by giving RG 12915 (0.1 mg/kg) 60 min prior to cisplatin (orally) in ferret; summary of the method: as §4
Mustela putorius furo [24] = test: Mean percent increase in emetic episode evaluated by giving RG 12915 (1.0 mg/kg) 60 min prior to cisplatin (orally) in ferret; summary of the method: as §4
Mustela putorius furo [25] = test: Mean percent reduction in emetic episode evaluated by giving RG 12915 (0.03 mg/kg) 60 min prior to cisplatin (orally) in ferret; summary of the method: as §4
Mustela putorius furo [26] = test: Compound was evaluated for Percent protected by giving RG 12915 (1.0 mg/kg) 60 min prior to cisplatin (orally) in ferret; summary of the method: as §4
Mustela putorius furo [27] = test: Mean percent reduction in emetic episode evaluated by giving RG 12915 (0.010 mg/kg) 60 min prior to cisplatin (orally) in ferret; summary of the method: as §4
Mustela putorius furo [28] = test: Ratio of no. of protected and no. of tested evaluated by giving RG 12915 (1.0 mg/kg) 60 min prior to cisplatin (orally) in ferret; 7/10; summary of the method: as §4
Mustela putorius furo [29] = test: Ratio of no. of protected and no. of tested evaluated by giving RG 12915 (0.1 mg/kg) 60 min prior to cisplatin (orally) in ferret; 6/6; summary of the method: as §4
Mustela putorius furo [30] = test: Compound was evaluated for Percent protected by giving 0.5% methylcellulose 60 min prior to cisplatin (orally) in ferret; summary of the method: as §4
Mustela putorius furo [31] = test: Mean percent increase in emetic episode evaluated by giving RG 12915 (0.03 mg/kg) 60 min prior to cisplatin (orally) in ferret; summary of the method: as §4
Mustela putorius furo [32] = test: Ratio of no. of protected and no. of tested evaluated by giving RG 12915 (0.003 mg/kg) 60 min prior to cisplatin (orally) in ferret; 1/4; summary of the method: as §4
Mustela putorius furo [33] = test: Ratio of no. of protected and no. of tested evaluated by giving RG 12915 (0.010 mg/kg) 60 min prior to cisplatin (orally) in ferret; 5/12; summary of the method: as §4
Mustela putorius furo [34] = test: Compound was evaluated for Percent protected by giving RG 12915 (0.010 mg/kg) 60 min prior to cisplatin (orally) in ferret; summary of the method: as §4
Mustela putorius furo [35] = test: The compound was evaluated for the percentage increase in the emetic latency period to first emetic episode against cisplatin-induced emesis in ferret (intravenous administration); summary of the method: as §3

O=C(N[C@H]1CN2CCC1CC2)c1cc(Cl)cc2c1O[C@H]1CCC[C@H]2C1
ED50 (Mustela putorius furo [1]): > 1 mg/kg | ED100 (Mustela putorius furo [2]): >1 mg/kg

CN1CCCC1CCNC(=O)c1cc(Cl)cc2c1OC1CCCCC21 (stereo not drawn)
Reduction (Mustela putorius furo [3]): -38.1% | Increase (Mustela putorius furo [4]): -0.9% | Ratio (Mustela putorius furo [5]): 0

CCN(CC)CCNC(=O)c1cc(Cl)cc2c1OC1CCCCC21 (stereo not drawn)
Ratio (Mustela putorius furo [6]): 0 | Reduction (Mustela putorius furo [7]): 2.2% | Increase (Mustela putorius furo [4]): 6.5%

O=C(N[C@H]1CN2CCC1CC2)c1cc(Cl)cc2c1O[C@H]1CCC[C@@H]2C1
ED50 (Mustela putorius furo [1]): 0.085 mg/kg | ED100 (Mustela putorius furo [2]): 0.408 mg/kg

O=C(NC1CN2CCC1CC2)c1cc(Cl)cc2c1OC1CCCCC21 (stereo not drawn)
ED100 (Mustela putorius furo [8]): 0.011 mg/kg | ED50 (Mustela putorius furo [1]): 0.005 mg/kg | ED50 (Mustela putorius furo [9]): 0.006 mg/kg | ED100 (Mustela putorius furo [10]): 0.011 mg/kg

O=C(NC1CN2CCC1CC2)c1cc(Cl)cc2c1OC1CCCC2C1 (stereo not drawn)
ED50 (Mustela putorius furo [1]): 0.079 mg/kg | ED100 (Mustela putorius furo [2]): 0.022 mg/kg

O=C(NCCc1c[nH]cn1)c1cc(Cl)cc2c1OC1CCCCC21 (stereo not drawn)
Reduction (Mustela putorius furo [3]): 44.4% | Increase (Mustela putorius furo [4]): 27.6% | Ratio (Mustela putorius furo [11]): 0

O=C(NCCN1CCOCC1)c1cc(Cl)cc2c1OC1CCCCC21 (stereo not drawn)
Reduction (Mustela putorius furo [3]): 48.9% | Increase (Mustela putorius furo [4]): 110.9% | Ratio (Mustela putorius furo [12]): 2

O=C(N[C@@H]1CN2CCC1CC2)c1cc(Cl)cc2c1O[C@@H]1CCCC[C@H]21
ED50 (Mustela putorius furo [1]): 0.041 mg/kg | ED100 (Mustela putorius furo [2]): 0.258 mg/kg

O=C(N[C@@H]1CN2CCC1CC2)c1cc(Cl)cc2c1O[C@H]1CCC[C@@H]2C1
ED100 (Mustela putorius furo [8]): 0.006 mg/kg | ED50 (Mustela putorius furo [1]): 0.007 mg/kg | ED50 (Mustela putorius furo [9]): 0.009 mg/kg | ED100 (Mustela putorius furo [2]): 0.01 mg/kg

O=C(N[C@@H]1CN2CCC1CC2)c1cc(Cl)cc2c1O[C@@H]1CCC[C@H]2C1
ED50 (Mustela putorius furo [1]): 0.061 mg/kg | ED100 (Mustela putorius furo [2]): 0.29 mg/kg

O=C(NC1CN2CCC1CC2)c1cc(Cl)cc2c3c(oc12)CCCC3 (stereo not drawn)
ED50 (Mustela putorius furo [1]): 0.033 mg/kg | ED100 (Mustela putorius furo [2]): 0.272 mg/kg

O=C(N[C@H]1CN2CCC1CC2)c1cc(Cl)cc2c1O[C@@H]1CCCC[C@H]21
ED50 (Mustela putorius furo [1]): 0.084 mg/kg | ED100 (Mustela putorius furo [2]): >3 mg/kg

O=C(N[C@H]1CN2CCC1CC2)c1cc(Cl)cc2c1O[C@H]1CCCC[C@@H]21
ED50 (Mustela putorius furo [1]): 0.056 mg/kg | ED100 (Mustela putorius furo [2]): 0.107 mg/kg

O=C(N[C@@H]1CN2CCC1CC2)c1cc(Cl)cc2c1O[C@H]1CCCC[C@@H]21
Protected (Mustela putorius furo [13]): 25% | Increase (Mustela putorius furo [14]): 195% | Protected (Mustela putorius furo [15]): 100% | ED100 (Mustela putorius furo [8]): 0.007 mg/kg | Ratio (Mustela putorius furo [16]): 0 | Reduction (Mustela putorius furo [17]): 100% | Increase (Mustela putorius furo [18]): 53% | Reduction (Mustela putorius furo [19]): 24% | Reduction (Mustela putorius furo [20]): 90% | Ratio (Mustela putorius furo [21]): 4 | ED50 (Mustela putorius furo [1]): 0.004 mg/kg | Increase (Mustela putorius furo [22]): 105% | Protected (Mustela putorius furo [23]): 100% | Increase (Mustela putorius furo [24]): 171% | Reduction (Mustela putorius furo [25]): 100% | Protected (Mustela putorius furo [26]): 70% | Reduction (Mustela putorius furo [27]): 57% | ED50 (Mustela putorius furo [9]): 0.004 mg/kg | Ratio (Mustela putorius furo [28]): 7 | ED100 (Mustela putorius furo [10]): 0.005 mg/kg | Ratio (Mustela putorius furo [29]): 6 | Protected (Mustela putorius furo [30]): 0% | Increase (Mustela putorius furo [31]): 195% | Ratio (Mustela putorius furo [32]): 1 | Ratio (Mustela putorius furo [33]): 5 | Protected (Mustela putorius furo [34]): 42%

Cn1cccc1CCNC(=O)c1cc(Cl)cc2c1OC1CCCCC21 (stereo not drawn)
Reduction (Mustela putorius furo [3]): 51.7% | Ratio (Mustela putorius furo [11]): 0 | Increase (Mustela putorius furo [35]): 1%

CN1C2CCCC1CC(NC(=O)c1nn(C)c3ccccc13)C2 (stereo not drawn) [GRANISETRON]
ED100 (Mustela putorius furo [8]): 0.082 mg/kg | ED100 (Mustela putorius furo [2]): 0.117 mg/kg

CCN(CC)CCNC(=O)c1cc(Cl)c(N)cc1OC [METOCLOPRAMIDE]
ED100 (Mustela putorius furo [8]): 2.1 mg/kg | ED100 (Mustela putorius furo [2]): >5 mg/kg

Cc1nccn1CC1CCc2c(c3ccccc3n2C)C1=O (stereo not drawn) [ONDANSETRON]
ED100 (Mustela putorius furo [8]): 0.015 mg/kg | ED50 (Mustela putorius furo [1]): 0.28 mg/kg | ED50 (Mustela putorius furo [9]): 0.008 mg/kg | ED100 (Mustela putorius furo [2]): 0.031 mg/kg
